ChEMBL document CHEMBL1137705, “Study of 5-nitroindazoles' anti-Trypanosoma cruzi mode of action: electrochemical behaviour and ESR spectroscopic studies” (Eur J Med Chem, 2009)
Active and inactive are the calls of the source. No cut-off for these calls is given here.

Assays:
[1] = system: Trypanosoma cruzi; assay: Growth inhibition of Trypanosoma cruzi CL-Brener clone epimastigotes […] at 25 uM measured on […] by Brener method; format: functional; conditions: 120 h, read-out: GI
Summary of the method: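 Axenic epimastigote culture (CL Brener) ran at 28 °C in BHI-tryptose with 5% FBS. Start density was 1 × 10⁶ cells/mL, with drug added from a DMSO stock (final ≤0.4%). %GI = {1 − [(Ap − A0p)/(Ac − A0c)]} × 100, using A600 at day 5 and day 0, drug versus drug-free control. Means of three experiments.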

[2] = system: Trypanosoma cruzi; assay: Antitrypanosomal activity against Trypanosoma cruzi CL-Brener clone epimastigotes […] measured on […] by Brener method; format: functional, organism-based; conditions: 120 h
Summary of the method: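 CL Brener epimastigotes were grown axenically at 28 °C in BHI-tryptose with 5% FBS. Day-0 inoculum was 1 × 10⁶ cells/mL from a 10-day stationary culture. Drug came from a DMSO stock, with final DMSO ≤0.4%; control had 0.4% DMSO and no drug. A600 was read daily. IC50 was the concentration reducing the day-5 absorbance ratio versus control to 50%.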

[3] = system: Trypanosoma cruzi; assay: Antitrypanosomal activity against Trypanosoma cruzi SN3 trypomastigotes infected in african green monkey Vero cells assessed as parasite viability at 22 uM after 24 hrs by MTT assay; format: functional
Summary of the method: (§1)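 Vero cells were infected with SN-3 metacyclic trypomastigotes, then reinfected at 1 × 10⁶ parasites per 25 cm². Harvested trypomastigotes (1 × 10⁷) were incubated in FBS-RPMI at 37 °C for 24 h with or without compound. MTT was added to an aliquot at 0.5 mg/mL final, 28 °C for 4 h. SDS–HCl solubilisation ran overnight. Read-out was A570, reference 690 nm; untreated parasites = 100% viability.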

[4] = system: Trypanosoma cruzi; assay: Induction of nitro-anion radical production in epimastigotes form of Trypanosoma cruzi Tulahuen microsomes at 1 mM after 25 mins by ESR spectroscopy; format: functional; conditions: Microsome
[5] = system: Trypanosoma cruzi; assay: Induction of nitro-anion radical production in epimastigotes form of Trypanosoma cruzi Tulahuen microsomes at 2 mM after 25 mins by ESR spectroscopy; format: functional; conditions: Microsome
[6] = system: Trypanosoma cruzi; assay: Antitrypanosomal activity against Trypanosoma cruzi SN3 trypomastigotes infected in african green monkey Vero cells assessed as parasite viability at 6.6 uM after 24 hrs by MTT assay; format: functional
[7] = system: Trypanosoma cruzi; assay: Antitrypanosomal activity against Trypanosoma cruzi SN3 trypomastigotes infected in african green monkey Vero cells assessed as parasite viability at 11 uM after 24 hrs by MTT assay; format: functional; summary of the method: as §1
[8] = system: Trypanosoma cruzi; assay: Antitrypanosomal activity against Trypanosoma cruzi SN3 trypomastigotes infected in african green monkey Vero cells assessed as parasite viability at 16.4 uM after 24 hrs by MTT assay; format: functional
[9] = system: Trypanosoma cruzi; assay: Antitrypanosomal activity against Trypanosoma cruzi SN3 trypomastigotes infected in african green monkey Vero cells assessed as parasite viability at 12.5 uM after 24 hrs by MTT assay; format: functional

Compound | inhibition of growth at 25 µM [1] [%] | other results
CC1CS(=O)(=O)CCN1/N=C/c1ccc([N+](=O)[O-])o1 (configuration not stated) [NIFURTIMOX] | 100 | IC50 [2]: 3.4 µM
O=c1c2cc([N+](=O)[O-])ccc2n2n1CCOCC2 | 6 | –
O=[N+]([O-])c1ccc2c(c1)c(OCc1ccccc1)nn2CCOCCN1CCCCC1 | 24 | –
O=[N+]([O-])c1ccc2c(c1)c(O)nn2CCOCCN1CCSCC1 | 0 | –
C[N+](C)([O-])CCOCCn1nc(OCc2ccccc2)c2cc([N+](=O)[O-])ccc21 | 6 | –
CCCCNCCCCCn1nc(OC)c2cc([N+](=O)[O-])ccc21 | 58 | Activity [3]: 40.04%; Activity [4]: Active; IC50 [2]: 22 µM; Activity [5]: Active
O=[N+]([O-])c1ccc2c(c1)c(OCc1ccccc1)nn2CCCCCN1CCCCC1 | 100 | Activity [6]: 0.29%
CN(C)CCCCCn1nc(OCc2ccccc2)c2ccccc21 | 18 | –
O=[N+]([O-])c1ccc2c(c1)c(OCc1ccccc1)nn2CCOCCN1CCSCC1 | 20 | –
O=[N+]([O-])c1ccc2c(c1)c(OCc1ccccc1)nn2CCOCC[N+]1([O-])CCCCC1 | 0 | –
CCCCNCCCCCn1nc(OCc2ccccc2)c2cc([N+](=O)[O-])ccc21 | 94 | IC50 [2]: 11 µM; Activity [7]: -0.37%
CN(C)CCOCCn1nc(OCc2ccccc2)c2cc([N+](=O)[O-])ccc21 | 80 | Activity [8]: 0.56%
CN(C)CCCCCn1nc(OCc2ccccc2)c2cc([N+](=O)[O-])ccc21 | 100 | Activity [9]: 0.49%
COc1nn(CCOCCN2CCCCC2)c2ccc([N+](=O)[O-])cc12 | 25 | –
O=c1c2cc([N+](=O)[O-])ccc2n2n1CCCCC2 | 4 | –
CN(C)CCOCCn1nc(O)c2cc([N+](=O)[O-])ccc21 | 3 | –
O=[N+]([O-])c1ccc2c(c1)c(O)nn2CCOCCN1CCCCC1 | 9 | –
